Assay [1] addresses Aurora kinase B (Homo sapiens) (UniProt Q96GD4). In words: Inhibition of Aurora-B (unknown origin) assessed as residual activity at 1 uM relative to control.
Assay [2] concerns the target Cyclin-dependent kinase 2/cyclin E1 (Homo sapiens) (UniProt P24864+P24941). Nature of the assay: Inhibition of CDK2/CycE (unknown origin) assessed as residual activity at 1 uM relative to control. It counts as protein-complex assay.
The nature of assay [3]: Antiproliferative activity against human OVCAR4 cells after 3 days by sulforhodamine B assay. The class given is functional. Conditions: OVCAR-4, 72 h. The method, boiled down:
(§1)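 Tested in the NCI 60 cell line panel. GI50 is the concentration giving 50% inhibition of cell growth, and values are the mean of two series of tests.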

Assay [4] has as its target Casein kinase II (Homo sapiens) (UniProt P67870+P68400+P19784). In words: Inhibition of CK2 in human PANC1 cells assessed as reduction of Akt phosphorylation at S473 at 0.25 to 8 uM after 2 hrs by Western blot analysis. It counts as cell-based. The following applies: PANC-1. In short, it runs like this:
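Panc1 cells were cultured in DMEM with 10% heat-inactivated FBS and penicillin/streptomycin at 37 °C and 5% CO2. Cells were treated with a range of concentrations for 2 h, with Ly294002 as positive control. Urea-buffer lysates (20–40 µg protein) were separated on 10% SDS–PAGE and probed for pAkt (S473) and β-actin. Detection was by ECL.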
A general note: Immunoblotting shows a protein as a band on a membrane.

Assay [5] has as its system ACHN. In words: Antiproliferative activity against human ACHN cells after 3 days by sulforhodamine B assay. The following applies: 72 h. It counts as functional. The method, boiled down:
as §1

The target of assay [6] is Casein kinase I isoform gamma-2 (Homo sapiens) (UniProt P78368). In words: Inhibition of human CK1gamma2 assessed as residual activity at 1 uM relative to control.
Casein kinase I isoform gamma-2 (Homo sapiens), sequence (P78368 whole entry, looked up, canonical isoform): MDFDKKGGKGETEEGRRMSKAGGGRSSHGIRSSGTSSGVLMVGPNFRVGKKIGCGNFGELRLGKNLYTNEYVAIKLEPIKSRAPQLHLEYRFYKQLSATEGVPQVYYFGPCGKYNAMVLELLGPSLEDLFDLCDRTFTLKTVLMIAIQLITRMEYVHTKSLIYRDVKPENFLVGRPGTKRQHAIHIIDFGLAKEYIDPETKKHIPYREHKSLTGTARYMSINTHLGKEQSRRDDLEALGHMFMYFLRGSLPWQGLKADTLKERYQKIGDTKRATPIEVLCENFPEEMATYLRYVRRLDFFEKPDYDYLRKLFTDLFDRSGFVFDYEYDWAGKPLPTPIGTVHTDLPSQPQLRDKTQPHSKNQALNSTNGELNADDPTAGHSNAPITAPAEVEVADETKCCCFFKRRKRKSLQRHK
The target in assay [7] is Tyrosine-protein kinase HCK (Homo sapiens) (UniProt P08631). Nature of the assay: Inhibition of human Hck assessed as residual activity at 1 uM relative to control.
Tyrosine-protein kinase HCK (Homo sapiens), sequence (P08631 2-526 limits assumed): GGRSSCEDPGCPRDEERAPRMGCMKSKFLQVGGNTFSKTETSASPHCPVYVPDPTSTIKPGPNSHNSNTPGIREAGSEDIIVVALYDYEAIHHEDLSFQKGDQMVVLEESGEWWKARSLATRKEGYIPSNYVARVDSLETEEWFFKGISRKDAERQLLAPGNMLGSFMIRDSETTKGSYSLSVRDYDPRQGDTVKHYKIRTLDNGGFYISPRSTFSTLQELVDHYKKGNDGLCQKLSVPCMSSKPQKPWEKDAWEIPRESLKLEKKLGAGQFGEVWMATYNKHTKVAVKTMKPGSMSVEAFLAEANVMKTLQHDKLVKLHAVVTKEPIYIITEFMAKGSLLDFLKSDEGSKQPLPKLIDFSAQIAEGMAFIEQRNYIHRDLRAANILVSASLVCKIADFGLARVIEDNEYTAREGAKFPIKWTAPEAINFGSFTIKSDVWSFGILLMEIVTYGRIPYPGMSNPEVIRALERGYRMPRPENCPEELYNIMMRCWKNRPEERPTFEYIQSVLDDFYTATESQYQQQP
For assay [8], the system named is Ribosomal protein S6 kinase alpha-6 (Homo sapiens). Nature of the assay: Inhibition of human Rsk4 assessed as residual activity at 1 uM relative to control.
Assay [9] is described as follows: Antiproliferative activity against human LXFL 529L cells after 3 days by SRB assay. The class given is functional, cell-based. Conditions: 72 h. The method, boiled down:
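Cells grown at 37 °C, 5% CO2, with 10% heat-inactivated FBS: LXFL529L in RPMI 1640, MCF7 and HT29 in DMEM. Seeded, allowed 24 h growth, then exposed to the drug at various concentrations for 3 days in serum medium. Fixed with TCA for 1 h at 4 °C, stained with 0.4% SRB, eluted in 10 mM Tris pH 10.5, read at 570 nm as % T/C. IC50 taken from dose–response curves of at least three independent experiments.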
A general note: In SRB staining, fixed cells bind dye roughly in proportion to their protein.

Assay [10] concerns the target T1, Muscle, skeletal receptor tyrosine-protein kinase (Homo sapiens) (UniProt O15146).
T1 sequence (whole entry): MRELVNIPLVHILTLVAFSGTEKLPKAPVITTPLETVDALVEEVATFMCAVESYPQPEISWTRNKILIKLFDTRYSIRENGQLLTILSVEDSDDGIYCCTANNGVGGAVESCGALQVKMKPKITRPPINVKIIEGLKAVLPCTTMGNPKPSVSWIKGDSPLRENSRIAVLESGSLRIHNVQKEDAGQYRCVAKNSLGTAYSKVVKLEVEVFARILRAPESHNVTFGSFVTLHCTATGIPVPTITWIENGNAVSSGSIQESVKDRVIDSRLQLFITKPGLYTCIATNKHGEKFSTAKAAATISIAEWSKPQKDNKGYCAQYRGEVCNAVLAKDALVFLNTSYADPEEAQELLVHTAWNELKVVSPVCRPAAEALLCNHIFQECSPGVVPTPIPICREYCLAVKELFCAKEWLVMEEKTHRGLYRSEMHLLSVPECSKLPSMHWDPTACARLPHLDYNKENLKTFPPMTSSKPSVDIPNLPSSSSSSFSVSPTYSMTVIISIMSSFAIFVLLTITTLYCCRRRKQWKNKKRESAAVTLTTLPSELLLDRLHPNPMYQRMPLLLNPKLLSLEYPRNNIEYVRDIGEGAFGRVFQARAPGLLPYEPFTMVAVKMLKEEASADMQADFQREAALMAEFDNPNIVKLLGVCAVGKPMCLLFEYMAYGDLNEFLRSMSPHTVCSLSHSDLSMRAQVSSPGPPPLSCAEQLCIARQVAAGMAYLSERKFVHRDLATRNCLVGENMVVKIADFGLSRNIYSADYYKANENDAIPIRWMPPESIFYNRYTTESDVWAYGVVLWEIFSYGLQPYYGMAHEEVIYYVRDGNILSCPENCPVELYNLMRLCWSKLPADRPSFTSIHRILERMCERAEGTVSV
In words: Inhibition of MUSK (unknown origin) assessed as residual activity at 1 uM relative to control.

The subject of assay [11] is MCF7. Nature of the assay: Cell cycle arrest in human MCF7 cells assessed as accumulation at sub-G1 phase at 0.5 uM after 24 hrs using propidium iodide staining by FACS analysis (reference value: 0.17%). It counts as functional.
The target of assay [12] is Receptor tyrosine-protein kinase erbB-4 (Homo sapiens) (UniProt Q15303). In words: Inhibition of human ErbB4 assessed as residual activity at 1 uM relative to control.
Assay [13] has as its target Ephrin type-A receptor 2 (Homo sapiens) (UniProt P29317). Nature of the assay: Inhibition of human EphA2 assessed as residual activity at 1 uM relative to control.
Assay [14] deals with Serine/threonine-protein kinase WNK2 (Homo sapiens) (UniProt Q9Y3S1). In words: Inhibition of human WNK2 assessed as residual activity at 1 uM relative to control.
The target in assay [15] is Tyrosine-protein kinase Blk (Mus musculus) (UniProt P16277). In words: Inhibition of mouse Blk assessed as residual activity at 1 uM relative to control.
Tyrosine-protein kinase Blk (Mus musculus), sequence (P16277 whole entry): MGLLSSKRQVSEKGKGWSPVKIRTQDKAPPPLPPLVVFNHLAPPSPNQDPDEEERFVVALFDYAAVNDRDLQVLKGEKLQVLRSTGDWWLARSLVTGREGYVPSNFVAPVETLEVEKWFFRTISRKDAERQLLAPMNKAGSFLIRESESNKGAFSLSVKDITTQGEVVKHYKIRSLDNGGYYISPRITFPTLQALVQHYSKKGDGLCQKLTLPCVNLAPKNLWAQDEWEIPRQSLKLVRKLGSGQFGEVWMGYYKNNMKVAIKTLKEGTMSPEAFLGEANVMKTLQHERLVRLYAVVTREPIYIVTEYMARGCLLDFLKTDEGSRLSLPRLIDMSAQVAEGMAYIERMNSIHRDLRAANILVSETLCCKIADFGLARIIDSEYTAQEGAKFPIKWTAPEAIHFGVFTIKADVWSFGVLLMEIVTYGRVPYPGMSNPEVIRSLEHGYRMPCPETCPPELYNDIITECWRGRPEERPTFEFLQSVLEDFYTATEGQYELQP
Assay [16] has as its target MAP kinase-activated protein kinase 5 (Homo sapiens) (UniProt Q8IW41). In words: Inhibition of human PRAK assessed as residual activity at 1 uM relative to control.
Assay [17] deals with Activin receptor type-1B (Homo sapiens) (UniProt P36896). Nature of the assay: Inhibition of human ALK4 assessed as residual activity at 1 uM relative to control.
Activin receptor type-1B (Homo sapiens), sequence (P36896 whole entry): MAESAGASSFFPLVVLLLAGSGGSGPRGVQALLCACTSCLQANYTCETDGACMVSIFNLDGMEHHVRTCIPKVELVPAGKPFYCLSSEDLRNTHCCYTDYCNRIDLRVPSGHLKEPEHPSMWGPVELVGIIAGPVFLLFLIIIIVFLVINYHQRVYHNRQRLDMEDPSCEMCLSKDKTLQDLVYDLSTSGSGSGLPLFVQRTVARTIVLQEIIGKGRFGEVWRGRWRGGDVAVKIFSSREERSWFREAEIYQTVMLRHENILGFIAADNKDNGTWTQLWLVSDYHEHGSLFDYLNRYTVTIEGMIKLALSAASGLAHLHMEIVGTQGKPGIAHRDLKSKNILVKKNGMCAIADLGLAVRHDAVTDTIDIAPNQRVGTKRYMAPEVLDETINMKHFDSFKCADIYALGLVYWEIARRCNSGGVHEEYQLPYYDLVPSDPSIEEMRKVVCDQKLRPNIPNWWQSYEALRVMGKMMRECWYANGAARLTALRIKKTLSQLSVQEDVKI
Assay [18] has as its target RAF proto-oncogene serine/threonine-protein kinase (Homo sapiens) (UniProt P04049). Nature of the assay: Inhibition of human c-RAF assessed as residual activity at 1 uM relative to control.
For assay [19], the target named is Tyrosine-protein kinase FRK (Homo sapiens) (UniProt P42685). In words: Inhibition of human PTK5 assessed as residual activity at 1 uM relative to control.
Assay [20] concerns the target Serine/threonine-protein kinase PLK2 (Homo sapiens) (UniProt Q9NYY3). Nature of the assay: Inhibition of human Snk assessed as residual activity at 1 uM relative to control.
The species named for assay [21] is Homo sapiens. Nature of the assay: Inhibition of S6K (unknown origin) assessed as residual activity at 10 uM relative to control.
Assay [22] concerns the target Calcium/calmodulin-dependent protein kinase type IV (Homo sapiens) (UniProt Q16566). Nature of the assay: Inhibition of human CaMK4 assessed as residual activity at 1 uM relative to control.
Assay [23] deals with Ephrin type-A receptor 7 (Homo sapiens) (UniProt Q15375). Nature of the assay: Inhibition of human EphA7 assessed as residual activity at 1 uM relative to control.
Ephrin type-A receptor 7 (Homo sapiens), sequence (Q15375 28-998 limits assumed): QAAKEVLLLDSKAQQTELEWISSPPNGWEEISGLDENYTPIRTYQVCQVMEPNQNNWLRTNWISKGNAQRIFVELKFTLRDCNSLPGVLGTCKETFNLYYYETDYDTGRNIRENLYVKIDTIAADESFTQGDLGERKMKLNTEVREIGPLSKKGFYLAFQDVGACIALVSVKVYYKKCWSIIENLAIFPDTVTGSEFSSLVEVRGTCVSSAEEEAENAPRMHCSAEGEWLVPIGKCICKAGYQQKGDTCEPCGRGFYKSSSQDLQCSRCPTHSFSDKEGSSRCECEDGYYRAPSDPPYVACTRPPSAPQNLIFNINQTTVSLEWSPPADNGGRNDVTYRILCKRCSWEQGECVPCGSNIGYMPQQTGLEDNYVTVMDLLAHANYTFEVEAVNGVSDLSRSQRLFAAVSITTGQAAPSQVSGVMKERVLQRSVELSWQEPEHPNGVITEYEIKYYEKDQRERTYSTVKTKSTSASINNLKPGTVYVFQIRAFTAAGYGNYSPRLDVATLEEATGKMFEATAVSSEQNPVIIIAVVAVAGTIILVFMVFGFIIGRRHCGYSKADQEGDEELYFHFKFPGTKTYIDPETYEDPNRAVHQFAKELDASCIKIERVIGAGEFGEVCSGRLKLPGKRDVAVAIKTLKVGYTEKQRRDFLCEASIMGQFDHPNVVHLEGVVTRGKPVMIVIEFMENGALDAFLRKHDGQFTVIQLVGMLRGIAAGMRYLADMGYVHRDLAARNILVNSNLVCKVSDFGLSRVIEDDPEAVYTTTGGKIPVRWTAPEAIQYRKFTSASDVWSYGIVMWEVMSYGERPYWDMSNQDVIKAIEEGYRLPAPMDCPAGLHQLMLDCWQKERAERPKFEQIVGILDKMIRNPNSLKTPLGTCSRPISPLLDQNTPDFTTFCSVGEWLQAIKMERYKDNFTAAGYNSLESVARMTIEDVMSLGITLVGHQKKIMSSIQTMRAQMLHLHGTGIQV

Active and inactive are the calls of the source. The calls are words filed in the database; no cut-off is given here.

By GI50 is commonly meant the concentration giving 50% growth inhibition. The low end stands for more potent growth inhibition, the high end for less potent growth inhibition. The IC50 is the concentration that inhibits the measured activity by half.

Aurora kinase B (Homo sapiens), sequence (Q96GD4 whole entry): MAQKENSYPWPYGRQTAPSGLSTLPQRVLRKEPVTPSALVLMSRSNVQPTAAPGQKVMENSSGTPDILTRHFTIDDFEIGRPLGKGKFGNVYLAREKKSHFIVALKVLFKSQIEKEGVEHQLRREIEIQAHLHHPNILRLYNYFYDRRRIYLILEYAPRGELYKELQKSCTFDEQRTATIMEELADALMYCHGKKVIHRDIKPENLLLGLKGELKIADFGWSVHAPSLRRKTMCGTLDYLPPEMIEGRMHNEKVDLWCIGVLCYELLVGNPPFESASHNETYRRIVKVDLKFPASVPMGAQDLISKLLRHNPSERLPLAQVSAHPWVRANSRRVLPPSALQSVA
Ephrin type-A receptor 2 (Homo sapiens), sequence (P29317 whole entry): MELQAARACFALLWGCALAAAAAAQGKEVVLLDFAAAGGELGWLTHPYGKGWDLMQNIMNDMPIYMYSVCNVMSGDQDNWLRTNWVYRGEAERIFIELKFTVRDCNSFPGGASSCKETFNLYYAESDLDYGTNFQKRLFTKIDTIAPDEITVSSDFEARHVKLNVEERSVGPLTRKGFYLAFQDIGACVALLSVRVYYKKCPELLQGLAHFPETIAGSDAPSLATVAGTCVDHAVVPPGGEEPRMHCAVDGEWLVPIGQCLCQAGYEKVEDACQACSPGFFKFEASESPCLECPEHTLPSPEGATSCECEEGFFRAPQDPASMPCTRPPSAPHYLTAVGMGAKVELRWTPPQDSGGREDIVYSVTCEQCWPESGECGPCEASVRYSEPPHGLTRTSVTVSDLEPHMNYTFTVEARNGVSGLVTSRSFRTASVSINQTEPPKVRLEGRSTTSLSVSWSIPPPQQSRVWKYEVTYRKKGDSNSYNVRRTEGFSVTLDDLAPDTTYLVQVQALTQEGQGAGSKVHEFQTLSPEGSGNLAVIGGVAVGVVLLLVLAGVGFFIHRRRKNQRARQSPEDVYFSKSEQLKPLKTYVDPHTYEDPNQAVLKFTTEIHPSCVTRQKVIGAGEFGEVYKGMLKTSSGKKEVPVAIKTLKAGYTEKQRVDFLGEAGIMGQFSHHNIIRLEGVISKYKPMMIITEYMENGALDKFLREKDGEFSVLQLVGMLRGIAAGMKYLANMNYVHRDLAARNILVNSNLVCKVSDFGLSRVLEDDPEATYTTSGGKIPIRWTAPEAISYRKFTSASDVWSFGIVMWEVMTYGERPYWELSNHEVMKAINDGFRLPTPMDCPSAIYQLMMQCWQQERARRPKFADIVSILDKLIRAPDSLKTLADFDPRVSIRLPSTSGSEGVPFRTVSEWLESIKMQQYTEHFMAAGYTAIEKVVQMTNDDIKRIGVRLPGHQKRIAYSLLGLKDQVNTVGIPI
MAP kinase-activated protein kinase 5 (Homo sapiens), sequence (Q8IW41 whole entry): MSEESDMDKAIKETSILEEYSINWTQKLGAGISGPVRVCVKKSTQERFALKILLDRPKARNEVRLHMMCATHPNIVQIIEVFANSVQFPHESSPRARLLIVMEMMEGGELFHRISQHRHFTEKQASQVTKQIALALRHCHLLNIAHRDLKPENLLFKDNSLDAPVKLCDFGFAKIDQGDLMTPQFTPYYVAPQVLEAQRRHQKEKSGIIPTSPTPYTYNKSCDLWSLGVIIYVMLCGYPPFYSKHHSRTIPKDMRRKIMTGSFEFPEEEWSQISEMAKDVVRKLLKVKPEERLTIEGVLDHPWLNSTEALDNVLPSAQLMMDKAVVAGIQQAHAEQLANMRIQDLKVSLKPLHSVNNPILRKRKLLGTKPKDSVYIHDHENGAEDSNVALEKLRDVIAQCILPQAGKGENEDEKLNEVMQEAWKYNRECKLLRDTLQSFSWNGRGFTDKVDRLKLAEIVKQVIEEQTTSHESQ

In the case of `O=C1Nc2ncccc2/C1=C1/Nc2ncccc2C1=O`, the Activity was 108% in [1]; 90% in assay [2]; 114% in [6]; 100% in [7]; 122% in assay [8]; 95% in assay [10]. The Activity in assay [11] worked out at 0.37%; in assay [12] it was 121%; in assay [13] it was 122%; in assay [14], 102%; in assay [15], 113%; in assay [16] it was 105%. In addition, the Activity is 106% in assay [17]; 73% in assay [18]; 92% in assay [19]; 83% in assay [20]; 99% in [21]; 100% in [22]. Also, the Activity in assay [23] came out at 105%. Further, the results for the GI50 in [3] and in assay [5] were 1090 nM and 1480 nM, respectively. Moreover, in [4], the inhibition entry is “Active”. Besides, in assay [9], half-maximal inhibition (IC50) was put at 60 nM.
